The values below come from ChEMBL document CHEMBL1152315, “Benzophenone derivatives from the fruits of Garcinia multiflora and their anti-inflammatory activity” (J Nat Prod, 2009).

Assay [1] is described as follows: Antiinflammatory activity in human neutrophils assessed as inhibition of fMet-Leu-Phe/Cytochalasin B-induced superoxide anion generation treated 5 mins before fMet-Leu-Phe/Cytochalasin B challenge by spectrophotometry. It counts as functional, cell-based. Particulars: Neutrophil. The essentials:
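Donor neutrophils (6 × 10^5/mL, Ca2+-free HBSS pH 7.4) were given 0.5 mg/mL ferricytochrome c and 1 mM Ca2+, held at 37 °C for 2 min, then exposed to compound (10-0.01 µg/mL) or DMSO for 5 min. Cytochalasin B (1 µg/mL) was added for 3 min, then fMLP (100 nM) for 10 min. SOD-inhibitable cytochrome c reduction was read at 550 nm (ε 21.1/mM/10 mm).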

The nature of assay [2]: Antiinflammatory activity in human neutrophils assessed as inhibition of fMet-Leu-Phe/Cytochalasin B-induced elastase release treated 5 mins before fMet-Leu-Phe/Cytochalasin B challenge. It counts as functional, cell-based. As to conditions: Neutrophil. The essentials: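 Neutrophils from venous blood of healthy adult donors (20-28 y), isolated by dextran sedimentation, Ficoll Hypaque and hypotonic erythrocyte lysis; 6 × 10^5/mL with MeO-Suc-Ala-Ala-Pro-Val-p-nitroanilide substrate (100 µM), 37 °C for 2 min, then compound for 5 min. Stimulated with fMLP (100 nM)/CB (0.5 µg/mL). Absorbance at 405 nm monitored continuously; expressed as percent of drug-free activated control.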

Consider `CC(C)=CC[C@H]1C[C@@]23C[C@@H](CC=C(C)C)C(C)(C)[C@@](CC=C(C)C)(C(=O)C(C(=O)c4ccccc4)=C2OC1(C)C)C3=O`, for which the values for the 50% inhibitory concentration (IC50) in assay [1] and in assay [2] were 0.88 µM and 1.16 µM, respectively.
Regarding `C=C(C)[C@@H](CC=C(C)C)C[C@@]12C[C@@H](CC=C(C)C)C(C)(C)[C@]3(C=CC(C)(C)OC3=C(C(=O)c3cccc(O)c3)C1=O)C2=O` [13-HYDROXYGARCIMULTIFLORONE B], the IC50 in assay [1] came to 0.4 µM; in assay [2], 0.86 µM.
For the molecule `CC[C@H](CC[C@@H](C)[C@H]1CC[C@H]2[C@@H]3CC=C4CC(=O)CC[C@]4(C)[C@H]3CC[C@]12C)C(C)C` [BETA-SITOSTENONE], the IC50 in assay [1] and in assay [2] was greater than 30 µM in each case.
`CC(C)=CCC/C(C)=C/CC/C(C)=C/CC[C@]1(C)CCc2cc(O)cc(C)c2O1` [DELTA-TOCOTRIENOL]: the results for the 50% inhibitory concentration (IC50) in assay [1] and in assay [2] were 14.8 µM and 15.1 µM, respectively.
`c1ccc2c(c1)[I+]c1ccccc1-2` [DIPHENYLENEIODONIUM]: in assay [1], the half-maximal inhibitory concentration (IC50) is 1.7 µM.
On to `COc1cc2ccc(=O)oc2c(OC)c1OC` [FRAXIDIN METHYL ETHER], for which the IC50 in assay [1] and in assay [2] was greater than 30 µM in each case.
In the case of `CC(C)=CCC1=C2OC(C)(C)[C@@H](CC=C(C)C)C[C@@]23C[C@@H](CC=C(C)C)C(C)(C)[C@@](C(=O)c2ccccc2)(C1=O)C3=O` [GARCIMULTIFLORONE A], the IC50 in assay [1] was found to be 5.58 µM; in assay [2], 4.65 µM.
`C=C(C)[C@@H](CC=C(C)C)C[C@@]12C[C@@H](CC=C(C)C)C(C)(C)[C@]3(C=CC(C)(C)OC3=C(C(=O)c3ccccc3)C1=O)C2=O` [GARCIMULTIFLORONE B]: the concentration for half-maximal inhibition (IC50) was determined as 0.11 µM in assay [1] and 0.14 µM in assay [2].
`C=C(C)[C@@H](CC=C(C)C)C[C@@]12C[C@H]3C[C@@H](C(C)(C)O)[C@](C(=O)c4ccccc4)(C1=O)C(=O)[C@@](CC(O)C(C)(C)O)(C2=O)C3(C)C` (some centres not stated) [GARCIMULTIFLORONE C]: the IC50 in assay [1] was found to be 7.21 µM; in assay [2], 12.1 µM.
With `O=S(=O)(F)Cc1ccccc1` [PHENYLMETHYLSULFONYLFLUORIDE], the 50% inhibitory concentration (IC50) in assay [2] came out at 204 µM.
For `COc1cc2ccc(=O)oc2cc1OC` [SCOPARONE], the IC50 in assay [1] and in assay [2] was greater than 30 µM throughout.
Consider `CC(C)=CCC/C(C)=C/CC/C(C)=C/CC/C=C(\C)CC/C=C(\C)CCC=C(C)C` [SQUALENE], for which the concentration for half-maximal inhibition (IC50) in assay [1] and in assay [2] was greater than 30 µM each time.
